Where a SMILES comes first, the peptide text is derived from it. [ ]: non-standard residue; d: D form. Nle = CCCC[C@H](N)C(=O)O
Tests used:
L1210 = assay: Inhibitory concentration of the compound was determined against L1210 cells; type: functional, cell-based; conditions: Mus musculus
Summary of the method: (§1)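 MTT read-out on cultured cells (murine leukemia L1210, melanoma B16, normal melanocyte Mel-A), scoring growth inhibition as either a cytostatic or a cytotoxic effect.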

B16 = assay: Inhibitory concentration of the compound was determined against melanoma B16 cells; type: functional, cell-based; conditions: Mus musculus; summary of the method: as §1
Mel-A (Mus musculus) = assay: Inhibitory concentration of the compound was determined against melanocyte Mel-A cells
Proteasome [1] = assay: Inhibitory concentration against 20S proteasome chymotrypsin-like activity; type: subcellular
[2] = molecular target: T1, Calpain-1 catalytic subunit (Homo sapiens, UniProt P07384); assay: Inhibitory concentration against Calpain I activity
T1 sequence (P07384 whole entry): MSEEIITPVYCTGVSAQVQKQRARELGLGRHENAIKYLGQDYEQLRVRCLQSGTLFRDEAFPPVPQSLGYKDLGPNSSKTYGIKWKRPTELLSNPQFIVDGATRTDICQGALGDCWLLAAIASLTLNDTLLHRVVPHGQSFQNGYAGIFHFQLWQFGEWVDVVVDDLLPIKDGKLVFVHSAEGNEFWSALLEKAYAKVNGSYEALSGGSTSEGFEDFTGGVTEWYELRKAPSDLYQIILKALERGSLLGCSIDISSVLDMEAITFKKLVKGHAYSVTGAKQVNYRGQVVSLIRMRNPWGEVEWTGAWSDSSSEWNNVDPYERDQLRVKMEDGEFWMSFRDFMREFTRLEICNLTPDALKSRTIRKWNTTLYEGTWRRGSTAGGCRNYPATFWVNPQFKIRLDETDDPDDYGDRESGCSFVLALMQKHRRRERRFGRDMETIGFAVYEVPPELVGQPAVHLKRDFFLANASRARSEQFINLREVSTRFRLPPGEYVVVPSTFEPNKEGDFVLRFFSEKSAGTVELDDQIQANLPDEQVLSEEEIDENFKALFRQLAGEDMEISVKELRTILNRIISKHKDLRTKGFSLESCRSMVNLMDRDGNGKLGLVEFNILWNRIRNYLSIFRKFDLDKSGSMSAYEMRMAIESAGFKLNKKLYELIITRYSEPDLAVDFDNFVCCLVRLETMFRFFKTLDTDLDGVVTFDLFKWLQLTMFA

Cathepsin B = Cathepsin B (Homo sapiens, UniProt P07858); assay: (§2) Inhibitory concentration against Cathepsin B activity; type: functional
[3] = Inhibitory concentration against peptidyl-glutamyl peptide hydrolase activity
Proteasome [4] = assay: Inhibitory effect on 20S proteasome chymotrypsin-like activity; type: subcellular
[5] = as §2

IC50 (L1210) [µM] | IC50 (B16) [µM] | IC50 (Mel-A (Mus musculus)) [µM] | IC50 (Proteasome [1]) [µM] | IC50 [2] [µM] | IC50 (Cathepsin B) [µM] | IC50 [3] [µM] | IC50 (Proteasome [4]) [µM] | IC50 [5] [µM] | Structure (SMILES)
27.9 | 65.5 | 45.1 | > 1000 |  |  |  |  |  | CC(C)CN(NC(=O)OCc1ccccc1)C(=O)CN(Cc1ccccc1)/N=C/c1ccccc1B(O)O
18.4 | 33.5 | 25.1 | > 1000 |  |  |  |  |  | CC(C)CN(CC(=O)N(Cc1ccccc1)NC(=O)OCc1ccccc1)/N=C/c1ccccc1B(O)O
> 80 | > 80 | 16.3 | 500 |  |  |  |  |  | CC(C)CN(NC(=O)CN(Cc1ccccc1)/N=C/c1cccc(B(O)O)c1)c1cnccn1
16.9 | 20.5 | 19.9 | > 1000 |  |  |  |  |  | CC(C)CN(CC(=O)N(Cc1ccccc1)NC(=O)OCc1ccccc1)/N=C/c1cccc(B(O)O)c1
6.5 | 1.3 | 3.3 | > 1000 |  |  |  |  |  | CC(C)CN(CC(=O)N(CC(C)C)NC(=O)OCc1ccccc1)NC(=O)CBr
41.6 | 21.1 | 40.3 | 350 |  |  |  |  |  | CC(C)CN(CC(=O)N(Cc1cccnc1)NC(=O)OCc1ccccc1)/N=C/c1cccc(B(O)O)c1
7.6 | 2.5 | 2.3 | > 1000 |  |  |  |  |  | CC(C)CN(CC(=O)N(CC(C)C)NC(=O)OCc1ccccc1)NC(=O)CNNC(=O)CBr
16.2 | 20.4 | 18.4 | 53 | > 1000 | > 1000 |  |  |  | CC(C)CN(NC(=O)OCc1ccccc1)C(=O)CN(Cc1ccccc1)/N=C/c1cccc(B(O)O)c1
0.6 | 0.7 |  | > 1000 |  |  |  |  |  | CC(C)CN(NC(=O)CN(Cc1ccccc1)NC(=O)CBr)C(=O)OCc1ccccc1
75 | 74.9 | 60.9 | > 1000 |  |  |  |  |  | CC(C)CN(NC(=O)OCc1ccccc1)C(=O)CN(Cc1cccnc1)/N=C/c1cccc(B(O)O)c1
> 80 | > 80 | 33.7 | > 1000 |  |  |  |  |  | CC(C)CN(CC(=O)NN(Cc1ccccc1)c1cnccn1)/N=C/c1cccc(B(O)O)c1
1.3 | 1.4 | 1.8 | > 1000 |  |  |  |  |  | CC(C)CN(NC(=O)OCc1ccccc1)C(=O)CN(Cc1ccccc1)NC(=O)CBr
14.7 | 32.6 | 39.3 | > 1000 |  |  |  |  |  | CC(C)CN(NC(=O)OCc1ccccc1)C(=O)CN(Cc1ccccc1)/N=C/c1ccc(B(O)O)cc1
21.2 | 53.9 |  | 91 |  |  |  |  |  | CC(C)CN(CC(=O)N(CC(C)C)NC(=O)OCc1ccccc1)/N=C/c1cccc(B(O)O)c1
5 | 2.2 | 4.5 | > 1000 |  |  |  |  |  | CC(C)CN(CC(=O)N(CC(C)C)NCC(=O)OCc1ccccc1)NC(=O)CBr
30 | > 80 |  | > 1000 |  |  |  |  |  | CC(C)CN(NC(=O)OCc1ccccc1)C(=O)CN(Cc1ccccc1)NCc1cccc(Br)c1
24.1 | 11.4 | 14.8 | > 1000 |  |  |  |  |  | CC(C)CN(CC(=O)NN(Cc1ccccc1)c1cnccn1)NC(=O)CBr
16.2 | 26.3 | 17.3 | 50 | > 1000 | > 1000 |  |  |  | CC(C)CN(CC(=O)N(CC(C)C)NC(=O)OCc1ccccc1)/N=C/c1ccccc1B(O)O
3 | 14.5 |  |  | 1 |  | 45 | 15 | 12 | CCCC[C@@H](C=O)NC(=O)[C@H](CC(C)C)NC(=O)[C@H](CC(C)C)NC(C)=O (Ac-Leu-Leu-[Nle]-aldehyde)

From ChEMBL document CHEMBL1139495, “Retro hydrazino-azapeptoids as peptidomimetics of proteasome inhibitors” (J Med Chem, 2005)
